Data from ChEMBL document CHEMBL1123272, “Comparison of (-)-eseroline with (+)-eseroline and dihydroseco analogues in antinociceptive assays: confirmation of rubreserine structure by X-ray analysis” (1986).
Active and inactive are the calls of the source. No cut-off for these calls is given here.

Columns and labels:
Mus musculus [1] = assay: Compound was tested in vivo for narcotic agonist activity (dose in sc, mg/kg) in mice using hot plate assay; format: functional
Summary of the method: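 Mouse hot-plate test for narcotic agonist activity with subcutaneous dosing. Values are in mg/kg with 95% confidence limits.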

Mus musculus [2] = assay: Compound was tested in vivo for narcotic agonist activity (dose in sc, mg/kg) in mice using phenylquinone assay.; format: functional
Mus musculus [3] = assay: Compound was tested in vivo for narcotic agonist activity (dose in sc, mg/kg) in mice using tail flick assay.; format: functional
Mus musculus [4] = assay: Compound was tested in vivo for narcotic antagonist activity (dose in sc, mg/kg) in mice using tail flick antagonism assay; I = Inactive at 1,10, 30 mg/kg; format: functional, organism-based; parameters: dose 30 mg/kg
Summary of the method: (§1)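 Mouse tail-flick antagonism assay against morphine, with the test compound given subcutaneously and doses in mg/kg. It was run by an outside laboratory (Medical College of Virginia).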

Mus musculus [5] = assay: Compound was tested in vivo for narcotic agonist activity (dose in sc, mg/kg) in mice using hot plate assay; I = Inactive at 1,10, 30 mg/kg; format: functional, organism-based; parameters: dose 30 mg/kg
Mus musculus [6] = assay: Compound was tested in vivo for narcotic agonist activity (dose in sc, mg/kg) in mice using tail flick assay; I = Inactive at 1,10, 30 mg/kg; format: functional, organism-based; parameters: dose 30 mg/kg
Mus musculus [7] = assay: Compound was tested in vivo for narcotic agonist activity (dose in sc, mg/kg) in mice using phenylquinone assay; format: functional
Mus musculus [8] = assay: Compound was tested in vivo for narcotic agonist activity (dose in sc, mg/kg) in mice using tail flick assay; format: functional
Mus musculus [9] = assay: Compound was tested in vivo for narcotic antagonist activity (dose in sc, mg/kg) in mice using tail flick antagonism assay; I =inactive at 1, 10, 30 mg/kg; format: functional, organism-based; parameters: dose 30 mg/kg; summary of the method: as §1
Mus musculus [10] = assay: Compound was tested in vivo for narcotic agonist activity (dose in sc, mg/kg) in mice using phenylquinone assay; I = Inactive at 1,10, 30 mg/kg; format: functional, organism-based; parameters: dose 30 mg/kg
Mus musculus [11] = assay: Compound was tested in vivo for narcotic antagonist activity (dose in sc, mg/kg) in mice using tail flick antagonism assay; format: functional; summary of the method: as §1

Compound	Activity (Mus musculus [1])	Activity (Mus musculus [2])	Activity (Mus musculus [4])	Activity (Mus musculus [5])	Activity (Mus musculus [6])	further results
CN1CC[C@@]2(C)c3cc(O)ccc3N(C)[C@@H]12	1.6	0.7	inactive			Activity (Mus musculus [3]): 2.3
CN1CC[C@]2(C)c3cc(O)ccc3N(C)[C@H]12		2.3	inactive	inactive	inactive	
CN1CC[C@]23c4c5ccc(O)c4O[C@H]2[C@@H](O)C=C[C@H]3[C@H]1C5 [MORPHINE]	1.3					Activity (Mus musculus [7]): 0.23; Activity (Mus musculus [8]): 5.8; Activity (Mus musculus [9]): inactive
CN1c2ccc(O)cc2[C@]2(C)CCN[C@H]12				inactive		
C=CCN1CC[C@]23c4c5ccc(O)c4O[C@H]2C(=O)CC[C@@]3(O)[C@H]1C5 [NALOXONE]				inactive	inactive	Activity (Mus musculus [10]): inactive; Activity (Mus musculus [11]): 0.03
